Values after ≈ are worked out from the molar mass of the structure shown. Active and inactive are the calls of the source. No cut-off for these calls is given here.
What was measured:
[1] = Selectivity index, ratio of IC50 for African green monkey Vero cells to MIC100 for replicating Mycobacterium tuberculosis H37Rv by MABA; format: toxicity; details: read-out: Selectivity Index
In short: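 Vero cells are cultured in EMEM with 10% FBS and exposed for 72 h to 0.78–200 µg/mL. Medium is switched to phenol-red-free EMEM, MTT is added, and formazan is read at 570 nm to give IC50. The selectivity index is Vero IC50 divided by the MABA MIC.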

[2] = system: Mycolicibacterium smegmatis; assay: Bactericidal activity against Mycobacterium smegmatis ATCC 607 incubated for 48 hrs under aerobic condition by MABA; format: functional; details: ATCC 607, 48 h
[3] = system: Staphylococcus aureus; assay: Bactericidal activity against Staphylococcus aureus BAA 2094 incubated for 24 hrs under aerobic condition by MABA; format: functional; details: BAA 2094, 24 h
[4] = system: Staphylococcus aureus; assay: Antibacterial activity against Staphylococcus aureus ATCC 25923 incubated for 24 hrs under aerobic condition by MABA; format: functional; details: ATCC 25923, 24 h, read-out: MIC100
In short: (§1)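 Mid-log cultures at OD 0.5 were exposed to serial dilutions under aerobic conditions at 37 °C for 24 h. Resazurin was then added from a 0.08% stock for 1 h. MIC100 was the lowest concentration where the dye stayed blue (pink means growth). Absorbance was also read at 570 and 600 nm.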

[5] = system: Acinetobacter baumannii; assay: Antibacterial activity against Acinetobacter baumannii ATCC 19606 incubated for 24 hrs under aerobic condition by MABA; format: functional; details: ATCC 19606 = CIP 70.34 = JCM 6841, 24 h, read-out: MIC100; in short: as §1
[6] = Cmax in Balb/c mouse lung at 30 mg/kg, po; format: ADME, organism-based; set-up: dose 30 mg/kg, route oral
[7] = system: Enterococcus faecalis; assay: Bactericidal activity against Enterococcus faecalis ATCC 349 incubated for 24 hrs under aerobic condition by MABA; format: functional; details: ATCC 349, 24 h
[8] = system: Clostridioides difficile; assay: Bactericidal activity against Clostridium difficile ATCC 700057 incubated for 24 hrs […] by MABA; format: functional; details: ATCC 700057, 24 h
[9] = system: Staphylococcus aureus; assay: Bactericidal activity against Staphylococcus aureus BAA 1683 incubated for 24 hrs under aerobic condition by MABA; format: functional; details: BAA 1683, 24 h
[10] = system: Mycobacterium tuberculosis; assay: Bactericidal activity against replicating Mycobacterium tuberculosis H37Rv incubated for 15 days under aerobic condition by MABA; format: functional; details: 360 h
In short: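 Mtb H37Rv grown in 7H9/OADC at 37 °C with shaking to OD600 0.5. The 0.5-OD culture is exposed aerobically to serial dilutions for 15 days at 37 °C. Resazurin (0.02% stock) is then added for 4 h at 37 °C with shaking.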

[11] = system: Enterococcus faecalis; assay: Antibacterial activity against Enterococcus faecalis ATCC 349 incubated for 24 hrs under aerobic condition by MABA; format: functional; details: ATCC 349, 24 h, read-out: MIC100; in short: as §1
[12] = system: Mycobacterium tuberculosis; assay: Bactericidal activity against non-replicating Mycobacterium tuberculosis CDC1551 expressing tdTomato infected in mouse J774A.1 cells at 2 times MIC up to 72 hrs by UV-Visible spectroscopic method; format: functional, organism-based
In short: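 J774A.1 macrophages are seeded at […] cells/well in DMEM and incubated overnight at 37 °C. They are infected with saline-washed Mtb CDC1551-tdTomato (10^6 bacteria, MOI ≈10), and extracellular bacteria are washed off with PBS. Treatment is at 2×MIC, with fluorescence emission read at 581 nm at 24, 48, 72 and 96 h. Survivors are confirmed by serial dilution and plating on 7H11.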

[13] = system: Enterococcus faecalis; assay: Antibacterial activity against Enterococcus faecalis ATCC 19433 incubated for 24 hrs under aerobic condition by MABA; format: functional; details: ATCC 19433, 24 h, read-out: MIC100; in short: as §1
[14] = system: Vero; assay: Cytotoxicity against African green monkey Vero cells assessed as reduction in cell viability after 72 hrs by MTT assay; format: cell-based; details: Chlorocebus sabaeus
In short: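 Vero cells were grown in complete EMEM with 10% FBS and exposed for 72 h to 0.78–200 µg/mL. The medium was then swapped for phenol-red-free EMEM and MTT was added. Formazan absorbance was read at 570 nm to give IC50.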

[15] = system: Mycobacterium tuberculosis; assay: Bactericidal activity against Mycobacterium tuberculosis H37Rv at 2 times MIC measured every 24 hrs up to 12 days by time kill assay relative to control; format: functional
In short: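 Mid-log H37Rv (OD 0.5) is diluted to OD 0.25 and exposed at MIC, 2×MIC or 4×MIC. Every 24 h cultures are diluted 10- to 10,000-fold and plated on 7H10/OADC agar. Plates are incubated 15 days at 37 °C before colony counts.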

[16] = system: Klebsiella pneumoniae; assay: Bactericidal activity against Klebsiella pneumoniae ATCC 12019 incubated for 24 hrs under aerobic condition by MABA; format: functional; details: ATCC 12019, 24 h
[17] = system: Bacillus subtilis; assay: Antibacterial activity against Bacillus subtilis ATCC 6051 incubated for 24 hrs under aerobic condition by MABA; format: functional; details: ATCC 6051, 24 h, read-out: MIC100; in short: as §1
[18] = system: Escherichia coli; assay: Bactericidal activity against Escherichia coli ATCC 10798 incubated for 24 hrs under aerobic condition by MABA; format: functional; details: ATCC 10798, 24 h
[19] = Half life in Balb/c mouse at 30 mg/kg, po; format: ADME, organism-based; details: in vivo
In short: (§2)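 Single 30 mg/kg oral dose in six BALB/c mice; serum half-life and tmax are derived from the concentration–time profile.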

[20] = AUC (0 to 24 hrs) in Balb/c mouse serum at 30 mg/kg, po; format: ADME, organism-based; set-up: time < 24 hr, dose 30 mg/kg, route oral
In short: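 Single oral dose of 30 mg/kg in BALB/c mice (n = 6). Serum PK parameters were t1/2, tmax, Cmax and AUC over 0–24 h and to infinity. Oral bioavailability F was calculated against the 3 mg/kg IV dose.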

[21] = system: Escherichia coli; assay: Antibacterial activity against Escherichia coli ATCC 10798 incubated for 24 hrs under aerobic condition by MABA; format: functional; details: ATCC 10798, 24 h, read-out: MIC100; in short: as §1
[22] = system: Bacillus subtilis; assay: Bactericidal activity against Bacillus subtilis ATCC 6051 incubated for 24 hrs under aerobic condition by MABA; format: functional; details: ATCC 6051, 24 h
[23] = system: Mycobacterium tuberculosis; assay: Antibacterial activity against Mycobacterium tuberculosis Erdman infected in Balb/c mouse assessed as reduction in bacterial load in lungs at 50 mg/kg, po for 3 weeks starting from 10 days post infection measured on day 21 post infection; format: functional, Erdman = ATCC 35801
In short: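 Female BALB/c mice, 7–8 weeks old, are aerosol-infected with Mtb Erdman. From day 10 they receive oral gavage in water for three weeks, in groups of 5. Lungs and spleens are harvested at day 21 post-infection and plated for CFU. Efficacy is the log10 reduction in lung burden versus untreated (vehicle) controls.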

[24] = Cmax in Balb/c mouse at 3 mg/kg, iv; format: ADME, organism-based; set-up: dose 3 mg/kg, route intravenous; details: in vivo
In short: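 Single IV dose of 3 mg/kg in BALB/c mice (n = 3). Serum concentration-time data were used to derive t1/2, Cmax and AUC over 0–24 h and to infinity.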

[25] = system: Mus musculus; assay: Toxicity in po dosed Balb/c mouse assessed as effect on health measured for 7 days; format: organism-based; details: in vivo, 168 h
[26] = system: Staphylococcus aureus; assay: Antibacterial activity against Staphylococcus aureus incubated for 24 hrs under aerobic condition by MABA; format: functional; details: read-out: MIC100
In short: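 Resazurin was then added from a 0.08% stock for 1 h. MIC100 was the lowest concentration where the dye stayed blue (pink means growth). Absorbance was also read at 570 and 600 nm.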

[27] = Tmax in Balb/c mouse at 30 mg/kg, po; format: ADME, organism-based; details: in vivo; in short: as §2

CC[C@]1(C)C[C@@H](OC(=O)CSC(C)(C)CNC(=O)[C@H](N)CC(C)C)[C@]2(C)[C@H](C)CC[C@]3(CC[C@@H](O)[C@H]32)[C@@H](C)[C@@H]1O
selectivity ratio [1]: 30.1 | MBC [2]: 25 µg/mL (≈ 42.9 µM) | MBC [3]: > 25 µg/mL | MIC [4]: > 25 µg/mL | MIC [5]: 1.56 µg/mL (≈ 2.68 µM) | Cmax [6]: 6070 ng/g | MBC [7]: > 25 µg/mL | MBC [8]: 1.56 µg/mL (≈ 2.68 µM) | MBC [9]: > 25 µg/mL | MBC [10]: 0.83 µg/mL (≈ 1.42 µM) | MIC [11]: > 25 µg/mL | Activity [12]: Active | MIC [13]: 6.25 µg/mL (≈ 10.7 µM) | IC50 [14]: 25 µg/mL (≈ 42.9 µM) | Activity [15]: 100% | MBC [16]: 25 µg/mL (≈ 42.9 µM) | MIC [17]: 25 µg/mL (≈ 42.9 µM) | MBC [18]: > 25 µg/mL | half-life [19]: 4.02 h | AUC(0-t) at 24 h [20]: 2500 ng·h/mL | MIC [21]: 12.5 µg/mL (≈ 21.4 µM) | MBC [22]: > 25 µg/mL | log(activity) [23]: 0.03 | Cmax [24]: 1910 ng/mL | MTD [25]: > 200 mg/kg | MIC [26]: 0.78 µg/mL (≈ 1.34 µM) | Tmax [27]: 0.83 h
